{"source": "ChEMBL document CHEMBL1131599", "about": "“Synthesis of C3 heteroatom-substituted azetidinones that display potent cholesterol absorption inhibitory activity” (1998)", "key": {"[1]": {"test": "Percent reduction of Liver cholesterol ester levels after peroral administration in cholesterol fed hamsters at a dose 10 mg/kg/day", "assay_type": "functional", "conditions": "Cricetulus griseus, route oral", "how_it_was_run": "(§1)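 Cholesterol-fed hamsters were dosed orally for 7 days, with doses in mg/kg/day. The value is % inhibition at the stated dose, or an ED50 in mg/kg/day, with n = 4 animals per compound.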"}, "[2]": {"test": "Ability to inhibit liver cholesterol ester was determined in cholesterol fed hamsters", "assay_type": "functional, Cricetulus griseus", "how_it_was_run": "as §1"}, "[3]": {"test": "Percent reduction of liver cholesterol ester levels after po administration of compound in cholesterol fed hamsters at a dose 1 mg/kg/day", "assay_type": "functional, Cricetulus griseus", "conditions": "for inhibition in vivo at 1 mg/kg/day: Cricetulus griseus, Liver, po", "how_it_was_run": "as §1"}, "[4]": {"test": "Percent reduction of liver cholesterol ester levels after po administration of compound in cholesterol fed hamsters at a dose 3 mg/kg/day", "assay_type": "functional", "conditions": "Cricetulus griseus", "how_it_was_run": "as §1"}, "[5]": {"test": "Percent reduction of liver cholesterol ester levels after po administration of compound in cholesterol fed hamsters at a dose 25 mg/kg/day", "assay_type": "functional", "conditions": "Cricetulus griseus", "how_it_was_run": "(§2)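 Cholesterol-fed hamsters received the compound orally once daily for 7 days, with dose expressed as mg/kg/day. Four animals per compound. Values are reported as % inhibition at the given dose, or as an ED50 in mg/kg/day.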"}, "[6]": {"test": "Percent reduction of liver cholesterol ester levels after po administration of compound in cholesterol fed hamsters at a dose 10 mg/kg/day", "assay_type": "functional", "conditions": "Cricetulus griseus", "how_it_was_run": "as §1"}, "[7]": {"test": "Percent reduction of Liver cholesterol ester levels after peroral administration in cholesterol fed hamsters", "assay_type": "functional, Cricetulus griseus", "how_it_was_run": "as §1"}, "[8]": {"test": "Percent reduction of liver cholesterol ester levels after po administration of compound in cholesterol fed hamsters.", "assay_type": "functional, Cricetulus griseus", "how_it_was_run": "as §2"}}, "data": [{"smiles": "COc1ccc([C@@H]2[C@@H](CCSc3ccccc3)C(=O)N2c2ccccc2)cc1", "values": [{"measurement": "inhibition in vivo at 10 mg/kg/day", "setting": "[1]", "value": 0, "unit": "%"}]}, {"smiles": "COc1ccc([C@@H]2[C@H]([S+]([O-])CCc3ccccc3)C(=O)N2c2ccccc2)cc1", "note": "(stereo partly specified)", "values": [{"measurement": "ED50", "setting": "[2]", "value": 0.58, "unit": "mg/kg/day"}, {"measurement": "inhibition in vivo at 1 mg/kg/day", "setting": "[3]", "value": 58, "unit": "%"}, {"measurement": "inhibition in vivo at 3 mg/kg/day", "setting": "[4]", "value": 78, "unit": "%"}]}, {"smiles": "COc1ccc([C@@H]2C(S(=O)(=O)CCc3ccccc3)C(=O)N2c2ccccc2)cc1", "note": "(stereo partly specified)", "values": [{"measurement": "inhibition in vivo at 25 mg/kg/day", "setting": "[5]", "value": 54, "unit": "%"}]}, {"smiles": "COc1ccc([C@@H]2[C@@H](CCS(=O)(=O)c3ccccc3)C(=O)N2c2ccccc2)cc1", "values": [{"measurement": "inhibition in vivo at 10 mg/kg/day", "setting": "[6]", "value": 23, "unit": "%"}]}, {"smiles": "O=C1[C@@H](SCCc2ccccc2)[C@@H](c2ccc(O)cc2)N1c1ccc(F)cc1", "values": [{"measurement": "inhibition in vivo at 1 mg/kg/day", "setting": "[3]", "value": 0, "unit": "%"}]}, {"smiles": "COc1ccc([C@@H]2[C@H](SCCc3ccccc3)C(=O)N2c2ccccc2)cc1", "values": [{"measurement": "inhibition in vivo at 10 mg/kg/day", "setting": "[6]", "value": 31, "unit": "%"}]}, {"smiles": "COc1ccc([C@@H]2[C@@H](CCP(=O)(O)c3ccccc3)C(=O)N2c2ccccc2)cc1", "values": [{"measurement": "inhibition in vivo at 25 mg/kg/day", "setting": "[5]", "value": 0, "unit": "%"}]}, {"smiles": "COc1ccc([C@@H]2[C@@H](CCCc3ccccc3)C(=O)N2c2ccc(OC)cc2)cc1", "note": "[SCH-48461]", "values": [{"measurement": "ED50", "setting": "[7]", "value": 2.2, "unit": "mg/kg/day"}]}, {"smiles": "O=C1[C@H]([S+]([O-])CCc2ccccc2)[C@@H](c2ccc(O)cc2)N1c1ccc(F)cc1", "note": "(stereo partly specified)", "values": [{"measurement": "inhibition in vivo at 1 mg/kg/day", "setting": "[3]", "value": 82, "unit": "%"}, {"measurement": "inhibition in vivo at 10 mg/kg/day", "setting": "[6]", "value": 56, "unit": "%"}]}, {"smiles": "COc1ccc([C@@H]2C([S+]([O-])CCc3ccccc3)C(=O)N2c2ccccc2)cc1", "note": "(stereo partly specified)", "values": [{"measurement": "ED50", "setting": "[2]", "value": 0.59, "unit": "mg/kg/day"}, {"measurement": "inhibition in vivo at 25 mg/kg/day", "setting": "[5]", "value": 97, "unit": "%"}]}, {"smiles": "COc1ccc([C@@H]2[C@@H](P(=O)(O)CCc3ccccc3)C(=O)N2c2ccccc2)cc1", "values": [{"measurement": "inhibition in vivo at 25 mg/kg/day", "setting": "[5]", "value": 0, "unit": "%"}]}, {"smiles": "COc1ccc([C@@H]2[C@@H]([S+]([O-])CCc3ccccc3)C(=O)N2c2ccccc2)cc1", "note": "(stereo in doubt; 27)", "values": [{"measurement": "ED50", "setting": "[2]", "value": 0.21, "unit": "mg/kg/day"}, {"measurement": "Inhibition", "setting": "[3]", "value": 82, "unit": "%"}]}, {"smiles": "COc1ccc([C@@H]2[C@@H](P(=O)(CCc3ccccc3)OC)C(=O)N2c2ccccc2)cc1", "note": "(stereo partly specified)", "values": [{"measurement": "Inhibition", "setting": "[8]", "value": 0, "unit": "%"}]}, {"smiles": "COc1ccc([C@H]2C(SCCc3ccccc3)C(=O)N2c2ccccc2)cc1", "note": "(stereo partly specified)", "values": [{"measurement": "inhibition in vivo at 10 mg/kg/day", "setting": "[6]", "value": -31, "unit": "%"}]}, {"smiles": "COc1ccc([C@@H]2C(SCCc3ccccc3)C(=O)N2c2ccccc2)cc1", "note": "(stereo partly specified)", "values": [{"measurement": "inhibition in vivo at 25 mg/kg/day", "setting": "[5]", "value": 97, "unit": "%"}]}, {"smiles": "O=C1[C@@H]([S+]([O-])CCc2ccccc2)[C@@H](c2ccc(O)cc2)N1c1ccc(F)cc1", "note": "(stereo in doubt; 38)", "values": [{"measurement": "Inhibition", "setting": "[3]", "value": 42, "unit": "%"}]}, {"smiles": "O=C1[C@@H]([S+]([O-])CCc2ccccc2)[C@@H](c2ccc(O)cc2)N1c1ccc(F)cc1", "note": "(stereo in doubt; 37)", "values": [{"measurement": "inhibition in vivo at 1 mg/kg/day", "setting": "[3]", "value": 40, "unit": "%"}]}, {"smiles": "COc1ccc([C@@H]2[C@H](C(O)CCc3ccccc3)C(=O)N2c2ccccc2)cc1", "note": "(stereo partly specified)", "values": [{"measurement": "ED50", "setting": "[7]", "value": 0.4, "unit": "mg/kg/day"}]}, {"smiles": "O=C1[C@H](SCCc2ccccc2)[C@@H](c2ccc(O)cc2)N1c1ccc(F)cc1", "values": [{"measurement": "inhibition in vivo at 1 mg/kg/day", "setting": "[3]", "value": 83, "unit": "%"}]}, {"smiles": "COc1ccc([C@@H]2[C@@H](CCP(=O)(OC)c3ccccc3)C(=O)N2c2ccccc2)cc1", "note": "(stereo partly specified)", "values": [{"measurement": "inhibition in vivo at 25 mg/kg/day", "setting": "[5]", "value": 0, "unit": "%"}]}, {"smiles": "COc1ccc([C@@H]2[C@@H](CC[S+]([O-])c3ccccc3)C(=O)N2c2ccccc2)cc1", "note": "(stereo partly specified)", "values": [{"measurement": "inhibition in vivo at 10 mg/kg/day", "setting": "[6]", "value": 21, "unit": "%"}]}, {"smiles": "COc1ccc([C@@H]2[C@@H](SCCc3ccccc3)C(=O)N2c2ccccc2)cc1", "values": [{"measurement": "ED50", "setting": "[2]", "value": 0.13, "unit": "mg/kg/day"}, {"measurement": "inhibition in vivo at 1 mg/kg/day", "setting": "[3]", "value": 89, "unit": "%"}]}, {"smiles": "COc1ccc([C@@H]2[C@@H](CCC(O)c3ccccc3)C(=O)N2c2ccccc2)cc1", "note": "(stereo partly specified)", "values": [{"measurement": "ED50", "setting": "[7]", "value": 0.9, "unit": "mg/kg/day"}]}, {"smiles": "COc1ccc([C@@H]2[C@@H]([S+]([O-])CCc3ccccc3)C(=O)N2c2ccccc2)cc1", "note": "(stereo in doubt; 26)", "values": [{"measurement": "ED50", "setting": "[2]", "value": 0.9, "unit": "mg/kg/day"}, {"measurement": "Inhibition", "setting": "[3]", "value": 58, "unit": "%"}]}]}
